Values after ≈ are worked out from the molar mass of the structure shown.
Legend:
Format in all cases: functional
Escherichia coli [1] = test: Activity was determined after peroral administration against Escherichia coli #311(MP) in mouse protection test; details: po
In short: (§1)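 CD-1 female mice (20 ± 2 g) infected intraperitoneally with 0.5 mL standardized bacterial suspension: E. coli #311 in trypticase-soy broth, S. aureus Smith in 5% hog gastric mucin. Treated 0.5 h post-infection, oral or subcutaneous, 2-fold dose increments in 0.5 mL 0.2% aqueous agar, five mice per dose. 7-day survival pooled from three tests; ED50 by probit analysis.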

Escherichia coli [2] = test: Activity was determined after subcutaneous administration against Escherichia coli #311(MP) in mouse protection test; details: sc; in short: as §1
Escherichia coli [3] = test: Antibacterial activity carried out in vitro against Escherichia coli #311(MP)
Escherichia coli [4] = test: Antibacterial activity carried out in vitro against Escherichia coli ATCC 25922
Escherichia coli [5] = test: Antibacterial activity carried out in vitro against Escherichia coli MOR 84-20
Enterobacter cloacae = test: Antibacterial activity carried out in vitro against Enterobacter cloacae VHG 84-39
Klebsiella pneumoniae = test: Antibacterial activity carried out in vitro against Klebsiella pneumoniae CMC 84-31
Pseudomonas aeruginosa = test: Antibacterial activity carried out in vitro against Pseudomonas aeruginosa K84-16
Serratia marcescens = test: Antibacterial activity carried out in vitro against Serratia marcescens MOR 84-41
Staphylococcus aureus [6] = test: Activity was determined after peroral administration against Staphylococcus aureus Smith(MP) in mouse protection test; details: po; in short: as §1
Staphylococcus aureus [7] = test: Activity was determined after subcutaneous administration against Staphylococcus aureus Smith(MP) in mouse protection test; details: sc; in short: as §1
Staphylococcus aureus [8] = test: Antibacterial activity carried out in vitro against Staphylococcus aureus ATCC 29213
Staphylococcus aureus [9] = test: Antibacterial activity carried out in vitro against Staphylococcus aureus K82-26
Staphylococcus aureus [10] = test: Antibacterial activity carried out in vitro against Staphylococcus aureus Smith(MP)
Staphylococcus aureus [11] = test: Antibacterial activity carried out in vitro against Staphylococcus aureus VGH 84-47
Enterococcus faecalis = test: Antibacterial activity carried out in vitro against Streptococcus faecalis UCI 85-30

| SMILES | ED50 (Escherichia coli [1]) [mg/kg] | ED50 (Escherichia coli [2]) [mg/kg] | MIC (Escherichia coli [3]) [µg/mL] | MIC (Escherichia coli [4]) [µg/mL] | MIC (Escherichia coli [5]) [µg/mL] | MIC (Enterobacter cloacae) [µg/mL] | MIC (Klebsiella pneumoniae) [µg/mL] | MIC (Pseudomonas aeruginosa) [µg/mL] | MIC (Serratia marcescens) [µg/mL] | ED50 (Staphylococcus aureus [6]) [mg/kg] | ED50 (Staphylococcus aureus [7]) [mg/kg] | MIC (Staphylococcus aureus [8]) [µg/mL] | MIC (Staphylococcus aureus [9]) [µg/mL] | MIC (Staphylococcus aureus [10]) [µg/mL] | MIC (Staphylococcus aureus [11]) [µg/mL] | MIC (Enterococcus faecalis) [µg/mL] |
| --- | --- | --- | --- | --- | --- | --- | --- | --- | --- | --- | --- | --- | --- | --- | --- | --- |
| CN1CCN(c2c(F)c(F)c3c(=O)c(C(=O)O)cn(C4CC4)c3c2F)CC1 | 0.5 | 0.35 | 0.03 (≈ 0.0787 µM) | 0.015 (≈ 0.0393 µM) | 0.06 (≈ 0.157 µM) | 0.06 (≈ 0.157 µM) | 0.06 (≈ 0.157 µM) | 4 (≈ 10.5 µM) | 0.06 (≈ 0.157 µM) | 3.6 | 2.1 | 0.5 (≈ 1.31 µM) | 0.5 (≈ 1.31 µM) | 0.25 (≈ 0.656 µM) | 0.5 (≈ 1.31 µM) | 4 (≈ 10.5 µM) |
| CCn1cc(C(=O)O)c(=O)c2cc(F)c(N3CCN(C)CC3)cc21 [PEFLOXACIN] | 1.1 | 0.4 | – | 0.06 (≈ 0.18 µM) | – | – | 0.25 (≈ 0.75 µM) | 4 (≈ 12 µM) | – | 3.1 | 2 | 0.5 (≈ 1.5 µM) | 0.5 (≈ 1.5 µM) | 0.25 (≈ 0.75 µM) | 0.5 (≈ 1.5 µM) | 4 (≈ 12 µM) |
| CC(C)n1cc(C(=O)O)c(=O)c2c(F)c(F)c(N3CCN(C)CC3)c(F)c21 | – | – | 4 (≈ 10.4 µM) | 4 (≈ 10.4 µM) | 4 (≈ 10.4 µM) | 8 (≈ 20.9 µM) | 8 (≈ 20.9 µM) | > 128 | 4 (≈ 10.4 µM) | – | – | 64 (≈ 167 µM) | 16 (≈ 41.7 µM) | 32 (≈ 83.5 µM) | 32 (≈ 83.5 µM) | > 128 |
| CCn1cc(C(=O)O)c(=O)c2c(N3CCOCC3)c(F)c(F)c(F)c21 | – | – | > 128 | > 128 | > 128 | > 128 | > 128 | > 128 | > 128 | – | – | 128 (≈ 359 µM) | 32 (≈ 89.8 µM) | 64 (≈ 180 µM) | 128 (≈ 359 µM) | > 128 |
| CN1CCN(c2c(F)c(F)c3c(=O)c(C(=O)O)cn(-c4ccc(F)cc4)c3c2F)CC1 | – | – | 1 (≈ 2.3 µM) | 2 (≈ 4.59 µM) | 2 (≈ 4.59 µM) | 4 (≈ 9.19 µM) | 2 (≈ 4.59 µM) | 32 (≈ 73.5 µM) | 2 (≈ 4.59 µM) | – | – | 2 (≈ 4.59 µM) | 2 (≈ 4.59 µM) | 2 (≈ 4.59 µM) | 4 (≈ 9.19 µM) | 64 (≈ 147 µM) |
| CCn1cc(C(=O)O)c(=O)c2c(F)c(F)c(N3CCOCC3)c(F)c21 | – | – | 2 (≈ 5.61 µM) | 4 (≈ 11.2 µM) | 4 (≈ 11.2 µM) | 4 (≈ 11.2 µM) | 4 (≈ 11.2 µM) | 64 (≈ 180 µM) | 1 (≈ 2.81 µM) | – | – | 1 (≈ 2.81 µM) | 1 (≈ 2.81 µM) | 1 (≈ 2.81 µM) | 1 (≈ 2.81 µM) | 32 (≈ 89.8 µM) |
| CCn1cc(C(=O)O)c(=O)c2c(F)c(F)c(N3CCCC3)c(F)c21 | – | – | 2 (≈ 5.88 µM) | 2 (≈ 5.88 µM) | 4 (≈ 11.8 µM) | > 128 | > 128 | > 128 | 0.5 (≈ 1.47 µM) | – | – | 0.5 (≈ 1.47 µM) | 0.5 (≈ 1.47 µM) | 0.25 (≈ 0.735 µM) | 0.25 (≈ 0.735 µM) | > 128 |

Source: ChEMBL document CHEMBL1124495 (1989)
